Test results published in ChEMBL document CHEMBL4138126, “Synthesis, antiproliferative, anti-tubulin activity, and docking study of new 1,2,4-triazoles as potential combretastatin analogues” (Eur J Med Chem, 2017).

Assays:
Assay type in all cases: functional
[1] = tested on: 786-0; experiment: Growth inhibition of human 786-0 cells assessed as cell growth at 10 uM after 48 hrs by sulforhodamine B assay; conditions: 786-0, 48 h, read-out: Activity
Summary of the method: (§1)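 NCI 60-cell-line panel screen (nine cancer types). Compounds added at single concentration 10^-5 M, cultures incubated 48 h; growth inhibition percentages reported.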

[2] = tested on: MDA-MB-231; experiment: Growth inhibition of human MDA-MB-231 cells assessed as cell growth at 10 uM after 48 hrs by sulforhodamine B assay; conditions: MDA-MB-231, 48 h, read-out: Activity; summary of the method: as §1
[3] = tested on: COLO 205; experiment: Growth inhibition of human COLO205 cells assessed as cell growth at 10 uM after 48 hrs by sulforhodamine B assay; conditions: COLO 205, 48 h, read-out: Activity; summary of the method: as §1
[4] = tested on: ACHN; experiment: Growth inhibition of human ACHN cells assessed as cell growth at 10 uM after 48 hrs by sulforhodamine B assay; conditions: read-out: Activity; summary of the method: as §1
[5] = tested on: Malme-3M; experiment: Growth inhibition of human MALME-3M cells assessed as cell growth at 10 uM after 48 hrs by sulforhodamine B assay; conditions: read-out: Activity; summary of the method: as §1
[6] = tested on: CAKI-1; experiment: Growth inhibition of human CAKI-1 cells assessed as cell growth at 10 uM after 48 hrs by sulforhodamine B assay; conditions: CAKI-1, 48 h, read-out: Activity; summary of the method: as §1
[7] = tested on: UACC-257; experiment: Growth inhibition of human UACC257 cells assessed as cell growth at 10 uM after 48 hrs by sulforhodamine B assay; conditions: UACC-257, 48 h, read-out: Activity
Summary of the method: (§2)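 NCI 60-cell-line panel from nine tumour types (leukaemia, lung, colon, CNS, melanoma, ovarian, renal, prostate, breast). Each compound was added at one single concentration, and cultures were incubated for 48 h. Results are reported as percent growth inhibition.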

[8] = tested on: SF-268; experiment: Growth inhibition of human SF268 cells assessed as cell growth at 10 uM after 48 hrs by sulforhodamine B assay; conditions: SF-268, 48 h, read-out: Activity; summary of the method: as §1
[9] = tested on: MDA-MB-435; experiment: Growth inhibition of human MDA-MB-435 cells assessed as cell growth at 10 uM after 48 hrs by sulforhodamine B assay; conditions: MDA-MB-435, 48 h, read-out: Activity; summary of the method: as §1
[10] = tested on: SF-539; experiment: Growth inhibition of human SF539 cells assessed as cell growth at 10 uM after 48 hrs by sulforhodamine B assay; conditions: SF-539, 48 h, read-out: Activity; summary of the method: as §1
[11] = tested on: PC-3; experiment: Growth inhibition of human PC3 cells assessed as cell growth at 10 uM after 48 hrs by sulforhodamine B assay; conditions: PC-3, 48 h, read-out: Activity; summary of the method: as §1
[12] = tested on: TK-10; experiment: Growth inhibition of human TK10 cells assessed as cell growth at 10 uM after 48 hrs by sulforhodamine B assay; conditions: TK-10, 48 h, read-out: Activity; summary of the method: as §2
[13] = tested on: OVCAR-4; experiment: Growth inhibition of human OVCAR4 cells assessed as cell growth at 10 uM after 48 hrs by sulforhodamine B assay; conditions: OVCAR-4, 48 h, read-out: Activity; summary of the method: as §1
[14] = tested on: MDA-MB-468; experiment: Growth inhibition of human MDA-MB-468 cells assessed as cell growth at 10 uM after 48 hrs by sulforhodamine B assay; conditions: MDA-MB-468, 48 h, read-out: Activity; summary of the method: as §1
[15] = tested on: U-251; experiment: Growth inhibition of human U251 cells assessed as cell growth at 10 uM after 48 hrs by sulforhodamine B assay; conditions: U-251, 48 h, read-out: Activity; summary of the method: as §2
[16] = tested on: SW-620; experiment: Growth inhibition of human SW620 cells assessed as cell growth at 10 uM after 48 hrs by sulforhodamine B assay; conditions: SW-620, 48 h, read-out: Activity; summary of the method: as §2
[17] = tested on: RXF 393; experiment: Growth inhibition of human RXF393 cells assessed as cell growth at 10 uM after 48 hrs by sulforhodamine B assay; conditions: RXF 393, 48 h, read-out: Activity; summary of the method: as §1
[18] = tested on: SNB-75; experiment: Growth inhibition of human SNB75 cells assessed as cell growth at 10 uM after 48 hrs by sulforhodamine B assay; conditions: SNB-75, 48 h, read-out: Activity; summary of the method: as §2
[19] = tested on: SF-295; experiment: Growth inhibition of human SF295 cells assessed as cell growth at 10 uM after 48 hrs by sulforhodamine B assay; conditions: SF-295, 48 h, read-out: Activity; summary of the method: as §1
[20] = tested on: UO-31; experiment: Growth inhibition of human UO31 cells assessed as cell growth at 10 uM after 48 hrs by sulforhodamine B assay; conditions: UO-31, 48 h, read-out: Activity; summary of the method: as §2
[21] = tested on: SNB-19; experiment: Growth inhibition of human SNB19 cells assessed as cell growth at 10 uM after 48 hrs by sulforhodamine B assay; conditions: SNB-19, 48 h, read-out: Activity; summary of the method: as §2
[22] = tested on: OVCAR-3; experiment: Growth inhibition of human OVCAR3 cells assessed as cell growth at 10 uM after 48 hrs by sulforhodamine B assay; conditions: OVCAR-3, 48 h, read-out: Activity; summary of the method: as §1
[23] = tested on: RPMI-8226; experiment: Growth inhibition of human RPMI8226 cells assessed as cell growth at 10 uM after 48 hrs by sulforhodamine B assay; conditions: RPMI-8226, 48 h, read-out: Activity; summary of the method: as §1
[24] = tested on: A549; experiment: Growth inhibition of human A549/ATCC cells assessed as cell growth at 10 uM after 48 hrs by sulforhodamine B assay; conditions: A549, 48 h, read-out: Activity; summary of the method: as §1
[25] = tested on: UACC-62; experiment: Growth inhibition of human UACC62 cells assessed as cell growth at 10 uM after 48 hrs by sulforhodamine B assay; conditions: UACC-62, 48 h, read-out: Activity; summary of the method: as §2
[26] = tested on: SK-MEL-5; experiment: Growth inhibition of human SK-MEL-5 cells assessed as cell growth at 10 uM after 48 hrs by sulforhodamine B assay; conditions: SK-MEL-5, 48 h, read-out: Activity; summary of the method: as §1
[27] = tested on: SN12C; experiment: Growth inhibition of human SN12C cells assessed as cell growth at 10 uM after 48 hrs by sulforhodamine B assay; conditions: read-out: Activity; summary of the method: as §2
[28] = tested on: HCC 2998; experiment: Growth inhibition of human HCC2998 cells assessed as cell growth at 10 uM after 48 hrs by sulforhodamine B assay; conditions: HCC 2998, 48 h, read-out: Activity; summary of the method: as §1
[29] = tested on: SK-MEL-28; experiment: Growth inhibition of human SK-MEL-28 cells assessed as cell growth at 10 uM after 48 hrs by sulforhodamine B assay; conditions: SK-MEL-28, 48 h, read-out: Activity; summary of the method: as §1
[30] = tested on: K562; experiment: Growth inhibition of human K562 cells assessed as cell growth at 10 uM after 48 hrs by sulforhodamine B assay; conditions: K562, 48 h, read-out: Activity; summary of the method: as §1

| Structure (SMILES) | growth at 10 µM [1] [%] | growth at 10 µM [2] [%] | growth at 10 µM [3] [%] | growth at 10 µM [4] [%] | growth at 10 µM [5] [%] | growth at 10 µM [8] [%] | growth at 10 µM [9] [%] | growth at 10 µM [10] [%] | growth at 10 µM [11] [%] | growth at 10 µM [12] [%] | growth at 10 µM [13] [%] | growth at 10 µM [14] [%] | growth at 10 µM [15] [%] | growth at 10 µM [16] [%] | growth at 10 µM [17] [%] | growth at 10 µM [18] [%] | growth at 10 µM [19] [%] | growth at 10 µM [20] [%] | growth at 10 µM [21] [%] | growth at 10 µM [22] [%] | other results |
| --- | --- | --- | --- | --- | --- | --- | --- | --- | --- | --- | --- | --- | --- | --- | --- | --- | --- | --- | --- | --- | --- |
| CCOc1ccc(-n2nc(C(=O)Nc3cc(F)cc(F)c3)nc2-c2cc(OC)c(OC)c(OC)c2)cc1 | 82.1 | 64.3 | 89.9 | 82.7 | 97.5 | 88.9 | 91 | 82.4 | 69.9 | 96.9 | 84.8 | 77 | 82 | 99.3 | 88.2 | 58 | 84.6 | 53.5 | 73.3 | 93.6 | growth at 10 µM [6]: 68.8%; growth at 10 µM [7]: 90.4%; growth at 10 µM [23]: 69.4%; growth at 10 µM [24]: 73.8% |
| COc1cccc(-n2nc(C(=O)NCc3ccccc3C)nc2-c2cc(OC)c(OC)c(OC)c2)c1 | 76 | 73.5 | 84.3 | 90.5 | 94.7 | 85.8 | 85.8 | 87.7 | 83.2 | 73.2 | 81.6 | 90.1 | 85 | 102 | 109 | 31.7 | 76.1 | 35.9 | 83.2 | 81 | growth at 10 µM [25]: 72.5%; growth at 10 µM [26]: 86.8%; growth at 10 µM [27]: 91.7%; growth at 10 µM [28]: 96%; growth at 10 µM [29]: 107%; growth at 10 µM [30]: 90.8%; growth at 10 µM [23]: 95.7%; growth at 10 µM [24]: 69.2% |
| CCOc1ccc(-n2nc(C(=O)NCc3cccc(OC)c3)nc2-c2cc(OC)c(OC)c(OC)c2)cc1 | 90.2 | 76.3 | 91.8 | 97.5 | 97.7 | 91.5 | 92.5 | 88.9 | 78.4 | 87.8 | 98.9 | 87.7 | 94.2 | 108 | 92.5 | 53.2 | 90.3 | 44.3 | 90.1 | 93.5 | growth at 10 µM [25]: 82.9%; growth at 10 µM [26]: 92.2%; growth at 10 µM [27]: 96.5%; growth at 10 µM [28]: 102%; growth at 10 µM [29]: 109%; growth at 10 µM [30]: 88.5%; growth at 10 µM [23]: 84.3%; growth at 10 µM [24]: 73.2% |
